According to PubChem BioAssay:
A number with no mark means an inactive call. Records with an inconclusive call do not appear. Active and inactive are the calls of the source.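 Rule for the calls, unless noted: active = growth inhibition above 25% in both replicates, a cutoff set 3 SD above the mean; inconclusive = above 25% in only one replicate; inactive = the rest.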

Columns and labels:
[1] = S. cerevisiae growth inhibition in permissive medium (OD615), pilot counter-assay for S. cerevisiae lifespan shortening project, permissive growth control (AID 705); conditions: OD615, 24 h, at 10 µM, stronger effect = higher value
In short: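 System: S. cerevisiae with engineered DeaD lifespan system. Medium: SC raffinose/galactose permissive medium. Doses: single compound dose of 10 µM, 0.25% DMSO final. Schedule: 24 h exposure, 30 °C. Measured by: OD615 turbidity read. Read-out: growth inhibition.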

[2] = S. cerevisiae growth inhibition in restrictive medium, OD615, pilot screen, restrictive growth control, yeast lifespan reduction project (AID 706;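 active = growth inhibition above a set limit, 3 SD over mean compound inhibition, in both replicates, cut at about 43% in these data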;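 note: modified DeaD lifespan yeast strain shifted to restrictive glucose medium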); conditions: OD615, 48 h, at 10 µM, stronger effect = higher value
In short: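 Assay system – genetically modified Saccharomyces cerevisiae, DeaD replicative lifespan assay strain · Medium – CSMM-D glucose medium · Doses – 10 µM compound, 0.25% DMSO · Times – 4 h pre-incubation, 48 h exposure at 30 °C · Signal – optical density at 615 nm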

[3] = doxorubicin toxicity protection in MRP-1 cells – H69AR cells, CellTiter-Glo, duplicate, MRP-1 activator project, pilot screen (AID 807;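 active = viability increase at or above a cutoff of the median across tested compounds plus 3 SD, cut at about 8.5% in these data, passing the limit was not always enough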;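 note: compound pretreatment 18-22 h then 72 h combined with doxorubicin; 0% = doxorubicin alone and 100% = vehicle without doxorubicin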); conditions: H69AR viability with doxorubicin, CellTiter-Glo luminescence; at 10 µM; stronger effect = higher value
[4] = viability of HCT116 without oncogenic beta-catenin – human colon tumor cells, pilot screen (AID 823;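 active = cell viability at or below a set limit in both duplicate runs, the limit being the all-compound median minus 4 SD, cut at about 23% in these data, passing the limit was not always enough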;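 note: 0% = wells killed by 20 µM Hyamine and 100% = untreated DMSO cell wells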); conditions: HCT116 beta-catenin knockout viability, CellTiter-Glo, 60 h; at 10 µM; stronger effect = lower value
[5] = RAM pathway blockade in budding yeast – dse1pr::URA3 reporter, 5-FOA selection, pilot screen (AID 869;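 active = inhibition over a set limit, the all-compound mean plus 3 SD, in both replicate runs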;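 note: 0% = DMSO wells with no growth and 100% = 10 µM 1-NA-PP1 with full growth; RAM network block rescues cells from 5-FOA so hits raise OD615 growth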); conditions: S. cerevisiae dse1pr::URA3 5-FOA growth, OD615, 2 d; at 10 µM; stronger effect = higher value; strain carries analog-sensitive mutant Cbk1 kinase
[6] = RAM signaling pathway blockade in yeast – S. cerevisiae, Pdr1DBD-CYC8 efflux-inhibited sensitized strain, primary screen (AID 1298;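 active = RAM network inhibition above 8.4% in each of two replicates, 3 SD over the compound average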;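 note: 0% = DMSO untreated cells without growth and 100% = 10 µM 1-NA-PP1 full growth; higher means more yeast growth rescued from 5-FOA killing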); conditions: S. cerevisiae cbk1-as DSE1-URA3 strain, 5-FOA growth OD615, 2 d; at 50 µM; stronger effect = higher value

Compound | growth inhibition [1] | growth inhibition [2] | viability increase [3] | viability [4] | inhibition [5] | RAM network inhibition [6]
O=C(COCCOCC(=O)N(c1ccccn1)C1CCCCC1)N(c1ccccn1)C1CCCCC1 | -12.8% | -7.35% | -2.48% | 92.3% | 1.31% | 8.62%
CCOc1ccc(-n2c(SCC(N)=O)nc3c(c2=O)SCC3)cc1 | -1.29% | 8.27% | -0.72% | 98.2% | 2.31% | 7.32%
Cc1c(C(=O)NCCC2=CCCCC2)oc2ccc(S(=O)(=O)N3CCOCC3)cc12 | 2.48% | 8.58% | -0.96% | 31.5% | 2.62% | 8.35%
CC1(C)Cc2nc3sc4c(=O)n(CC(=O)NCc5ccco5)cnc4c3cc2CO1 | -8.59% | 7.79% | -5.22% | 40.5% | 0.68% | 4.21%
CCn1cc(C(=O)NCc2cccnc2)c2cc(OC)c(OC)cc2c1=O | -18.3% | -10% | -2.26% | 95.7% | 1.67% | 7.22%
C=C(C)Cn1c(CCNC(=O)CCC)nc2ccccc21 | -9.26% | -10.3% | -0.98% | 99.1% | 1.54% | 2.19%
Nc1ncnc2c1ncn2C1CCC(CO)C(O)C1 (stereo not given) | 3.96% | -0.275% | -3.38% | 107% | 1.32% | 3.68%
O=C(C1=C(O)C(=O)N(CCc2ccccc2)C1c1cccnc1)c1ccco1 (stereo not given) | -23.9% | -2.02% | -3.61% | 104% | 2.01% | 2.81%
c1coc(CNc2nc3sc4c(c3c3ncnn23)CCCC4)c1 | -19.5% | 0.565% | -2.99% | 99.4% | 2.65% | 3.48%
CC(C)c1ccc(-c2nc(N3CCCC3)nc3n[nH]c(N)c23)cc1 | -26.6% | 10.3% | -5.36% | 69.8% | 3.83% | 10.8%
COC(=O)c1cc(=O)n(Cc2ccco2)c(=Nc2ccc(F)c(Cl)c2)s1 | -17.1% | -11.1% | -8.24% | 9.25% (active) | 2.19% | 10.1%
CCOc1ccc(NC(=O)C2CC(C)=C(C)CC2C(=O)O)cc1 (stereo not given) | -13.3% | 2.49% | -1.85% | 99.1% | 1.79% | 1.67%
CCCn1c(CNC(=O)Cc2ccccc2)nc2ccccc21 | 4.79% | 4.86% | -0.37% | 106% | 2.26% | 2.59%
CCOC(=O)CNC(=O)c1cn(C)c(=O)c2cc(OC)c(OC)cc12 | -29.2% | -3.25% | -2.81% | 86.5% | 0.24% | 2.87%
Cc1ccc(C(=O)c2cn[nH]c2-c2cc(Cl)ccc2O)cc1 | 7.61% | 1.2% | -0.14% | 95.7% | 1.08% | -1.14%
O=C(CNC(=O)Cn1ccc2ccccc2c1=O)NCCCN1CCCCCC1 | -7.25% | -1.09% | -2.48% | 91.2% | -0.25% | 4.42%
Cc1cccc(N2CCN(c3nc4ccccc4n4cnnc34)CC2)c1C | -11.7% | -6.28% | -4.42% | 49.3% | 1.89% | -0.66%
COCC(=O)NCc1nc2ccccc2[nH]1 | -12.6% | -0.605% | -1.85% | 105% | 1.76% | 2.13%
O=C(CS(=O)(=O)c1c[nH]c2ccccc12)Nc1ccc2c(c1)OCCO2 | -12.2% | -1.07% | -3.49% | 95.7% | 2.55% | 1.93%
CCOC(=O)c1nc(-c2ccc3c(c2)OCO3)[nH]c1C | -0.36% | -0.67% | -6.6% | 29.7% | 3.15% | 1.76%

Compound | growth inhibition [1] | growth inhibition [2] | viability increase [3] | viability [4] | inhibition [5] | RAM network inhibition [6]
CCN1CCN(c2nc(SC)nc3sc4c(c23)CC(C)(C)OC4)CC1 | -15.9% | -8.5% | -5.96% | 66.9% | 1.39% | 2.09%
COc1ccc2c(c1)SC1=NCCS(=O)(=O)N12 | -7.75% | -10.4% | -2.86% | 105% | 0.315% | 4.32%
O=C(CN(CC(=O)N1CCOCC1)S(=O)(=O)c1ccc(Br)s1)N1CCOCC1 | 5.73% | -2.16% | -3.71% | 98% | -0.32% | 0.11%
CCOC(=O)N1CCN(C(=O)CCc2nc3sc4c(c3c(=O)[nH]2)CCCC4)CC1 | -13.4% | 2.66% | -2.68% | 104% | 2.59% | 3.99%
CC1(C)Cc2c(sc3c2c(=N)n(Cc2ccco2)c(=O)n3Cc2ccc(F)cc2)CO1 | -14.4% | -4.37% | -6.4% | 56.5% | 1.44% | 6.85%
CCOC(=O)Nc1cc(C(=O)OCC)c(C)nc1C | -8.02% | -10% | -1.85% | 98.7% | 1.25% | 0.73%
C(=N\n1cnnc1)/c1ccc(N2CCOCC2)s1 | -13.4% | -3.46% | -1.47% | 89.8% | 4.36% | 8.67%
CCN1CCN(C(=O)C2c3cc(OC)c(OC)cc3C(=O)N(C)C2c2ccc(SC)cc2)CC1 (stereo not given) | -12.5% | -4.19% | -3.74% | 92.3% | 0.995% | 2.33%
COC(=O)CCC(=O)Oc1ccc(OC(=O)CCC(=O)OC)cc1 | 7.12% | 2.51% | -4.94% | 72.9% | 1.48% | 0.94%
Cc1ccc(OCCCC(=O)Nc2nncs2)cc1 | -9.25% | -13.4% | 0.75% | 105% | 1.92% | 1.98%
COc1ccc(CNC(=O)c2ccc(NC(=O)C3CCCO3)cc2)cc1 (stereo not given) | -16.3% | -0.99% | 0.75% | 98.6% | 2.87% | 8.83%
C=CCOC(=O)CCCC(=O)NC1CCCCC1 | -26.9% | 5.64% | -0.4% | 95.6% | 1.58% | 4.88%
CCCC(=O)Nc1cc(C)c(NC(=O)Cc2ccccc2)cn1 | 2.84% | 6.81% | -1.76% | 98.2% | 0.135% | 2.84%
CSC(=NCCCN1CCOCC1)NS(=O)(=O)c1cccs1 | -13.8% | -11.4% | -1.56% | 95.6% | 1.51% | 1.45%
O=C(N=c1nc2ccccn2s1)c1ccccc1 | -6.95% | 6.63% | -7.06% | 71.6% | 3.28% | 6.13%
c1ccc(-n2ncc3c2ncn2c(C4CCCCC4)nnc32)cc1 | -12.6% | -6.54% | 0.09% | 96.1% | 1.33% | 2.45%
COc1ccc(-c2nc(N3CCOCC3)nc3n[nH]c(N)c23)cc1 | -5.32% | 14.9% | -6.84% | 74.7% | 0.26% | 3.37%
COC(=O)c1cn(NC(=O)C2CCCCC2)c(=O)c2ccccc12 | 13.2% | 6.18% | -1.25% | 94.3% | -0.16% | 5.38%
COc1ccccc1-c1nc(NC(C)=O)n[nH]1 | -12.1% | -8.54% | -4.21% | 92.1% | 3.42% | 5.35%
O=C(CCn1c(=O)[nH]c2ccsc2c1=O)N1CCc2ccccc2C1 | -13.3% | -4.91% | -0.54% | 97.7% | 2.71% | 8.73%
